From ChEMBL document CHEMBL4680175, “Sulfonamide-based ring-fused analogues for CAN508 as novel carbonic anhydrase inhibitors endowed with antitumor activity: Design, synthesis, and in vitro biological evaluation” (Eur J Med Chem, 2020)
Active and inactive are the calls of the source. The rule behind the calls is not given here.

Columns and labels:
Malme-3M = experiment: Antitumor activity against human MALME-3M cells assessed as cell growth inhibition at 10 uM incubated for 48 hrs by sulforhodamine B assay; format: functional; conditions: read-out: GI
Method in brief: (§1)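 NCI Drug Evaluation Branch protocol: primary single-dose screen at 10 μM across a 57-line human cancer panel. Drug exposure is 48 h. Cell growth and viability are read by sulforhodamine B assay. Data are given as a mean graph of percent growth of treated cells and reported as percentage growth inhibition (GI%).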

KM12 = experiment: Antitumor activity against human KM12 cells assessed as cell growth inhibition at 10 uM incubated for 48 hrs by sulforhodamine B assay; format: functional; conditions: read-out: GI; method in brief: as §1
[1] = biological target: Cyclin-dependent kinase 2/cyclin E1 (Homo sapiens, UniProt P24941); experiment: Inhibition of CDK2/cyclin E (unknown origin) expressed in baculovirus infected Sf21 insect cells using histone H1 as substrate in presence of [gamma33P]ATP
HOP-62 = experiment: Antitumor activity against human HOP62 cells assessed as cell growth inhibition at 10 uM incubated for 48 hrs by sulforhodamine B assay; format: functional; conditions: read-out: GI; method in brief: as §1
SN12C = experiment: Antitumor activity against human SN12C cells assessed as cell growth inhibition at 10 uM incubated for 48 hrs by sulforhodamine B assay; format: functional; conditions: read-out: GI; method in brief: as §1
HCT-116 = experiment: Antitumor activity against human HCT116 cells assessed as cell growth inhibition at 10 uM incubated for 48 hrs by sulforhodamine B assay; format: functional; conditions: read-out: GI; method in brief: as §1
MCF7 = experiment: Antitumor activity against human MCF7 cells assessed as cell growth inhibition at 10 uM incubated for 48 hrs by sulforhodamine B assay; format: functional; conditions: read-out: GI; method in brief: as §1
U-251 = experiment: Antitumor activity against human U251 cells assessed as cell growth inhibition at 10 uM incubated for 48 hrs by sulforhodamine B assay; format: functional; conditions: read-out: GI
Method in brief: (§2)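 NCI one-dose screen: 57-cell-line panel exposed at 10 μM for 48 h, Drug Evaluation Branch protocol. Growth and viability read by sulforhodamine B; data given as percent growth inhibition from the mean-graph of percent growth of treated cells.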

OVCAR-8 = experiment: Antitumor activity against human OVCAR-8 cells assessed as cell growth inhibition at 10 uM incubated for 48 hrs by sulforhodamine B assay; format: functional; conditions: read-out: GI; method in brief: as §1
NCI/ADR-RES = experiment: Antitumor activity against human NCI/ADR-RES cells assessed as cell growth inhibition at 10 uM incubated for 48 hrs by sulforhodamine B assay; format: functional, cell-based; method in brief: as §1
IGROV-1 = experiment: Antitumor activity against human IGROV1 cells assessed as cell growth inhibition at 10 uM incubated for 48 hrs by sulforhodamine B assay; format: functional; conditions: read-out: GI; method in brief: as §1
NCI-H522 = experiment: Antitumor activity against human NCI-H522 cells assessed as cell growth inhibition at 10 uM incubated for 48 hrs by sulforhodamine B assay; format: functional; conditions: read-out: GI; method in brief: as §1
Carbonic anhydrase 12 = Carbonic anhydrase 12 (Homo sapiens, UniProt O43570); experiment: Inhibition of recombinant human carbonic anhydrase 12 preincubated with enzyme for 15 mins by phenol red dye based stopped flow CO2 hydrase assay
CCRF-CEM = experiment: Antitumor activity against human CCRF-CEM cells assessed as cell growth inhibition at 10 uM incubated for 48 hrs by sulforhodamine B assay; format: functional; conditions: read-out: GI; method in brief: as §1
SNB-75 = experiment: Antitumor activity against human SNB-75 cells assessed as cell growth inhibition at 10 uM incubated for 48 hrs by sulforhodamine B assay; format: functional; conditions: read-out: GI; method in brief: as §2
MOLT-4 = experiment: Antitumor activity against human MOLT4 cells assessed as cell growth inhibition at 10 uM incubated for 48 hrs by sulforhodamine B assay; format: functional; conditions: read-out: GI; method in brief: as §1
SK-MEL-5 = experiment: Antitumor activity against human SK-MEL-5 cells assessed as cell growth inhibition at 10 uM incubated for 48 hrs by sulforhodamine B assay; format: functional; conditions: read-out: GI; method in brief: as §1
RPMI-8226 = experiment: Antitumor activity against human RPMI8226 cells assessed as cell growth inhibition at 10 uM incubated for 48 hrs by sulforhodamine B assay; format: functional; conditions: read-out: GI; method in brief: as §1
Hs-578T = experiment: Antitumor activity against human HS 578T cells assessed as cell growth inhibition at 10 uM incubated for 48 hrs by sulforhodamine B assay; format: functional; conditions: read-out: GI; method in brief: as §1
MDA-MB-468 = experiment: Antitumor activity against human MDA-MB-468 cells assessed as cell growth inhibition at 10 uM incubated for 48 hrs by sulforhodamine B assay; format: functional; conditions: read-out: GI; method in brief: as §1
T47D = experiment: Antitumor activity against human T-47D cells assessed as cell growth inhibition at 10 uM incubated for 48 hrs by sulforhodamine B assay; format: functional; conditions: read-out: GI; method in brief: as §2
RXF 393 = experiment: Antitumor activity against human RXF 393 cells assessed as cell growth inhibition at 10 uM incubated for 48 hrs by sulforhodamine B assay; format: functional; conditions: read-out: GI; method in brief: as §1
HOP-92 = experiment: Antitumor activity against human HOP92 cells assessed as cell growth inhibition at 10 uM incubated for 48 hrs by sulforhodamine B assay; format: functional; conditions: read-out: GI; method in brief: as §1
K562 = experiment: Antitumor activity against human K562 cells assessed as cell growth inhibition at 10 uM incubated for 48 hrs by sulforhodamine B assay; format: functional; conditions: read-out: GI; method in brief: as §1
NCI-H226 = experiment: Antitumor activity against human NCI-H226 assessed as cell growth inhibition at 10 uM incubated for 48 hrs by sulforhodamine B assay; format: functional; conditions: read-out: GI; method in brief: as §1
Carbonic anhydrase 2 = Carbonic anhydrase 2 (Homo sapiens, UniProt P00918); experiment: Inhibition of recombinant human carbonic anhydrase 2 preincubated with enzyme for 15 mins by phenol red dye based stopped flow CO2 hydrase assay
SF-539 = experiment: Antitumor activity against human SF539 cells assessed as cell growth inhibition at 10 uM incubated for 48 hrs by sulforhodamine B assay; format: functional; conditions: read-out: GI; method in brief: as §1
UO-31 = experiment: Antitumor activity against human UO-31 cells assessed as cell growth inhibition at 10 uM incubated for 48 hrs by sulforhodamine B assay; format: functional; conditions: read-out: GI; method in brief: as §2
Carbonic anhydrase 9 = Carbonic anhydrase 9 (Homo sapiens, UniProt Q16790); experiment: Inhibition of recombinant human carbonic anhydrase 9 preincubated with enzyme for 15 mins by phenol red dye based stopped flow CO2 hydrase assay
NCI-H322M = experiment: Antitumor activity against human NCI-H322M cells assessed as cell growth inhibition at 10 uM incubated for 48 hrs by sulforhodamine B assay; format: functional; conditions: read-out: GI; method in brief: as §1
MDA-MB-231 = experiment: Antitumor activity against human MDA-MB-231/ATCC cells assessed as cell growth inhibition at 10 uM incubated for 48 hrs by sulforhodamine B assay; format: functional; conditions: read-out: GI; method in brief: as §1
OVCAR-3 = experiment: Antitumor activity against human OVCAR-3 cells assessed as cell growth inhibition at 10 uM incubated for 48 hrs by sulforhodamine B assay; format: functional; conditions: read-out: GI; method in brief: as §1
SK-MEL-2 = experiment: Antitumor activity against human SK-MEL-2 cells assessed as cell growth inhibition at 10 uM incubated for 48 hrs by sulforhodamine B assay; format: functional; conditions: read-out: GI; method in brief: as §1
LOX IMVI = experiment: Antitumor activity against human LOX IMVI cells assessed as cell growth inhibition at 10 uM incubated for 48 hrs by sulforhodamine B assay; format: functional; conditions: read-out: GI; method in brief: as §1

Carbonic anhydrase 12, sequence (O43570 whole entry): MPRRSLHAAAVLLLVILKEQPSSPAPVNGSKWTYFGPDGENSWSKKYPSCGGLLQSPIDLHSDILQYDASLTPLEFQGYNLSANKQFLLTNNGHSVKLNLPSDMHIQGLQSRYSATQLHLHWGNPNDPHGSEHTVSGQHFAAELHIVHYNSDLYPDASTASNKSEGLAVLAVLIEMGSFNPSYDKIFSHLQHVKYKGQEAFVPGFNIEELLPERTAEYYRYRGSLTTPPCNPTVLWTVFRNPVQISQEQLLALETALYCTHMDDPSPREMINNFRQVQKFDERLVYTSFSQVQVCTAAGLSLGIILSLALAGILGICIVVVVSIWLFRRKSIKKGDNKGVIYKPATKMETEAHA

N#Cc1c(-c2ccc(F)cc2)nc2c(/N=N/c3ccc(S(N)(=O)=O)cc3)c(N)nn2c1N
inhibition of growth at 10 µM (Malme-3M): 20%
inhibition of growth at 10 µM (KM12): 53%
IC50 [1]: > 12500 nM
inhibition of growth at 10 µM (HOP-62): 21%
inhibition of growth at 10 µM (SN12C): 24%
inhibition of growth at 10 µM (HCT-116): 24%
inhibition of growth at 10 µM (MCF7): 59%
inhibition of growth at 10 µM (U-251): 28%
inhibition of growth at 10 µM (OVCAR-8): 25%
Activity (NCI/ADR-RES): inactive
inhibition of growth at 10 µM (IGROV-1): 36%
inhibition of growth at 10 µM (NCI-H522): 32%
Ki (Carbonic anhydrase 12): 10.9 nM
inhibition of growth at 10 µM (CCRF-CEM): 51%
inhibition of growth at 10 µM (SNB-75): 33%
inhibition of growth at 10 µM (MOLT-4): 62%
inhibition of growth at 10 µM (SK-MEL-5): 31%
inhibition of growth at 10 µM (RPMI-8226): 60%
inhibition of growth at 10 µM (Hs-578T): 23%
inhibition of growth at 10 µM (MDA-MB-468): 71%
inhibition of growth at 10 µM (T47D): 48%
inhibition of growth at 10 µM (RXF 393): 59%
inhibition of growth at 10 µM (HOP-92): 58%
inhibition of growth at 10 µM (K562): 33%
inhibition of growth at 10 µM (NCI-H226): 25%
Ki (Carbonic anhydrase 2): 399 nM
inhibition of growth at 10 µM (SF-539): 28%
inhibition of growth at 10 µM (UO-31): 38%
Ki (Carbonic anhydrase 9): 8.8 nM
inhibition of growth at 10 µM (NCI-H322M): 21%
inhibition of growth at 10 µM (MDA-MB-231): 37%
inhibition of growth at 10 µM (OVCAR-3): 20%
inhibition of growth at 10 µM (SK-MEL-2): 25%
inhibition of growth at 10 µM (LOX IMVI): 28%
